Rows were chosen to be rich in hits. Some 2.7% of all compounds tested hit in one or more screens of this group.
OXTR potentiate: potentiators of human oxytocin receptor. CHO-OTR cells, Fluo-8 calcium fluorescence, potentiator mode; 0% = oxytocin EC15, 100% = EC100. P30559. activation, % at 3 µM. actives 0.061% (n = 320,000);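 active = activation above that plate's cutoff, the mean activation of tested compounds plus 3 SD, cut at about 6.6% in these data, passing the limit was not always enough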
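System: human OTR in CHO cells / Also added: sub-maximal oxytocin, roughly EC15 / Control set: EC15 oxytocin low, 75 nM oxytocin high / Schedule: 6 min compound pre-incubation at room temperature, 100 s kinetic read / Compound: single-point 3.0 µM / Replication: singlicate / Technique: Fluo-8 calcium dye fluorescence / Read-out basis: % activation of max/min ratio relative to oxytocin controls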
OX1R antag-1: antagonists of human orexin 1 receptor; inhibition, % at 5 µM; CHO/OX1R cells, Fluo-8 calcium fluorescence, orexin A; O43613; actives 0.43% (n = 330,000);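 active = inhibition above its plate's threshold, mean inhibition of all tested compounds on the plate plus 3 SD, cut at about 37% in these data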
OX1R antag-2: blocks the human orexin 1 receptor. OX1R-expressing cells, FRET antagonist read-out. inhibition, % at 6.6 µM. actives 1.8% (n = 330,000). AID 485270; in the data active = inhibition mostly above about 38%, no sharp cut-off; inactive = mostly below about 40%
V1aR counter: V1a receptor agonism, counter-screen for OXTR agonists; AID 2797; CHO-V1R cells, Fluo-8 calcium fluorescence, agonist mode; 0% DMSO, 100% 3 nM vasopressin; P37288; activation, % at 3 µM; actives 0.25% (n = 320,000);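 active = activation above the mean activation of all tested compounds plus 3 SD, per screening run, cut at about 20% in these data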;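 also: signal is peak over basal fluorescence ratio across a 100 second FLIPR read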
Target sequence (P37288 whole entry, looked up): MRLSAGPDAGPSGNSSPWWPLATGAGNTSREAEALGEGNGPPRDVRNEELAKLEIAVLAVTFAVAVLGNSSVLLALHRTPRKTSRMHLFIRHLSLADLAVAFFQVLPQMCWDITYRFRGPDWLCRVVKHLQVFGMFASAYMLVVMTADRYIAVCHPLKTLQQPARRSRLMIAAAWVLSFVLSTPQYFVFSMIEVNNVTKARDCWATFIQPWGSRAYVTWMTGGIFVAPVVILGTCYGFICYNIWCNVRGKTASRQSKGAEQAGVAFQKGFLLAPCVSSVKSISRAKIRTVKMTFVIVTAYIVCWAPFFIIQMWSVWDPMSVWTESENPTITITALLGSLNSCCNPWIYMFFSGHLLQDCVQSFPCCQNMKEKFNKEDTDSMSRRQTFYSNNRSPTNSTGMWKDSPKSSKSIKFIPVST
OXTR ag: human OXTR agonism; CHO-OTR cells, Fluo-8 calcium fluorescence; normalized: DMSO 0%, oxytocin 100%; activation, % at 3 µM; P30559; actives 0.32% (n = 320,000);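 active = activation above the mean of all tested compounds plus 3 SD, cutoff set per screening run, cut at about 20% in these data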;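 also: peak over basal fluorescence ratio from a 100 s FLIPR kinetic read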
CHO parental Ca: counter-screen: ATP calcium response change in parental CHO cells. parental CHO-K1, ATP-induced calcium, Fluo-8 fluorescence. actives 0.63% (n = 330,000). AID 463079. inhibition, % at 5.6 µM;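 active = inhibition above that plate's mean sample inhibition plus 3 SD, cut at about 26% in these data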
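Material: parental CHO cells / Compound: single nominal dose of 5.6 µM per compound / Signal: Fluo-8 fluorescence / Replicates: singlicate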
OX1R Ca confirm: OX1R (human) antagonism, confirmed. shares compounds with OX1R antag-1. CHO/OX1R cells, orexin A calcium Fluo-8 fluorescence. inhibition, % at 5 µM. actives 38% (n = 1,100); in the data active = inhibition above about 29%
CHO Ca triplic: signal in parental CHO cells, OX1R antagonist counter-screen; shares compounds with OX1R antag-1; parental CHO-K1, ATP-induced calcium, Fluo-8 fluorescence; inhibition, % at 5.6 µM; actives 9.3% (n = 1,100); AID 492965;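 active = inhibition above a per-plate limit, the mean inhibition of that plate's test compounds plus 3 SD, cut at about 25% in these data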
OX1R HTRF confirm: confirmation of human orexin 1 receptor antagonists, HTRF format. inhibition, % at 6.6 µM. OX1R-expressing cells, HTRF antagonist assay. shares compounds with OX1R antag-2. actives 49% (n = 1,800). AID 492964; in the data active = inhibition above about 55%;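 also: CHO cells expressing OX1R stimulated with orexin A at about EC80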
CHO-K1 HTRF: signal in parental CHO-K1 cells, OX1R antagonist counter-screen | shares compounds with OX1R antag-2 | HTRF counterscreen | inhibition, % at 6.6 µM | actives 48% (n = 1,800) | AID 493232; in the data active = inhibition above about 17%
Hits are given with their value.

CC(C)CC(C(=O)OCC(=O)Nc1cccc(Cl)c1)N1C(=O)C2CC=CCC2C1=O (configuration not stated) was read as OXTR potentiate inactive, OX1R antag-1 inactive, OX1R antag-2 inactive, V1aR counter inactive, OXTR ag inactive and CHO parental Ca inactive.
For COc1ccc(/C=C/c2nc(-c3ccccc3O)n[nH]2)cc1OC the results were OXTR potentiate inactive, OX1R antag-1 72, OX1R antag-2 103, V1aR counter inactive, OXTR ag inactive, CHO parental Ca inactive, OX1R Ca confirm 67, CHO Ca triplic inactive, OX1R HTRF confirm 92 and CHO-K1 HTRF inactive.
`CCOc1ccccc1C(=O)Nc1cc(OC)ccc1OC` gave OXTR potentiate inactive, OX1R antag-1 61, OX1R antag-2 68, V1aR counter inactive, OXTR ag inactive, CHO parental Ca inactive, OX1R Ca confirm inactive, CHO Ca triplic inactive, OX1R HTRF confirm 89 and CHO-K1 HTRF inactive.
Nc1nc2ccc(-c3nc4ccccc4o3)cc2s1 was read as OXTR potentiate inactive, OX1R antag-1 72, OX1R antag-2 97, V1aR counter inactive, OXTR ag inactive, CHO parental Ca inactive, OX1R Ca confirm 32, CHO Ca triplic inactive, OX1R HTRF confirm 89 and CHO-K1 HTRF inactive.
`CCN(CC)S(=O)(=O)c1cc(NC(=O)CSCc2c(C)noc2C)ccc1C` gave OXTR potentiate inactive, OX1R antag-1 46, OX1R antag-2 74, V1aR counter inactive, OXTR ag inactive, CHO parental Ca inactive, OX1R Ca confirm 36, CHO Ca triplic inactive, OX1R HTRF confirm 80 and CHO-K1 HTRF inactive.
COc1cc(/C=C/C(=O)NC(C)C)ccc1OCc1ccccc1 was read as OXTR potentiate inactive, OX1R antag-1 inactive, OX1R antag-2 inactive, V1aR counter inactive, OXTR ag inactive and CHO parental Ca inactive.
`COCCn1c(=O)[nH]c2cc(C(=O)N3CCN(c4cccc(Cl)c4)CC3)ccc2c1=O` gave OXTR potentiate inactive, OX1R antag-1 inactive, OX1R antag-2 inactive, V1aR counter inactive, OXTR ag inactive, CHO parental Ca inactive, OX1R Ca confirm inactive and CHO Ca triplic inactive.
Screening O=[N+]([O-])c1ccc2c(c1)nc1n2CCSC1 returned OXTR potentiate inactive, OX1R antag-1 inactive, OX1R antag-2 inactive, V1aR counter inactive, OXTR ag inactive and CHO parental Ca inactive.
COc1ccc(N2CCN(C(=O)CSc3ccc(C)cc3)CC2)cc1 was read as OXTR potentiate inactive, OX1R antag-1 inactive, OX1R antag-2 inactive, V1aR counter inactive, OXTR ag inactive and CHO parental Ca inactive.
`Cc1cc(Br)cc2c1NC(=O)C2(c1c(C)n(C)n(-c2ccccc2)c1=O)c1c(C)n(C)n(-c2ccccc2)c1=O` gave OXTR potentiate inactive, OX1R antag-1 inactive, OX1R antag-2 69, V1aR counter inactive, OXTR ag inactive, CHO parental Ca inactive, OX1R Ca confirm 57, CHO Ca triplic inactive, OX1R HTRF confirm 72 and CHO-K1 HTRF inactive.
`COC(=O)C(C(C)=O)C1=C/C(=N\S(=O)(=O)c2ccc(C)cc2)c2ccccc2C1=O` (configuration not stated) gave OXTR potentiate inactive, OX1R antag-1 97, OX1R antag-2 106, V1aR counter inactive, OXTR ag inactive, CHO parental Ca inactive, OX1R Ca confirm 50, CHO Ca triplic inactive, OX1R HTRF confirm 94 and CHO-K1 HTRF inactive.
Screening c1ccc(-c2nccc(-c3ccc4c(c3)OCO4)n2)cc1 returned OXTR potentiate inactive, OX1R antag-1 inactive, OX1R antag-2 90, V1aR counter inactive, OXTR ag inactive, CHO parental Ca inactive, OX1R Ca confirm inactive, CHO Ca triplic inactive, OX1R HTRF confirm 84 and CHO-K1 HTRF inactive.
`NS(=O)(=O)c1ccc(O)c(N2C(=O)c3cccc4c(C(=O)O)ccc(c34)C2=O)c1` gave OXTR potentiate inactive, OX1R antag-1 inactive, OX1R antag-2 inactive, V1aR counter inactive, OXTR ag inactive and CHO parental Ca inactive.
`O=C(CCNC(=O)c1ccco1)NCCN1C(=O)S/C(=C\c2ccc(F)cc2)C1=O` gave OXTR potentiate inactive, OX1R antag-1 45, OX1R antag-2 47, V1aR counter inactive, OXTR ag inactive, CHO parental Ca inactive, OX1R Ca confirm inactive, CHO Ca triplic inactive, OX1R HTRF confirm 90 and CHO-K1 HTRF 24.
COc1ccccc1CNS(=O)(=O)c1ccc2c(c1)CC(C)N2C(=O)C1CCC1 (configuration not stated) was read as OXTR potentiate inactive, OX1R antag-1 55, OX1R antag-2 60, V1aR counter inactive, OXTR ag inactive, CHO parental Ca inactive, OX1R Ca confirm 30, CHO Ca triplic inactive, OX1R HTRF confirm 68 and CHO-K1 HTRF inactive.
O=C(CNC(=O)c1ccccc1F)NCC(c1cccs1)N1CCOCC1 (configuration not stated) was read as OXTR potentiate inactive, OX1R antag-1 inactive, OX1R antag-2 inactive, V1aR counter inactive, OXTR ag inactive and CHO parental Ca inactive.
Screening CC(C)(C)OC(=O)N1CCC(NC(=O)c2nc[nH]c2C(=O)NCC(=O)OCc2ccccc2)CC1 returned OXTR potentiate inactive, OX1R antag-1 inactive, OX1R antag-2 inactive, V1aR counter inactive, OXTR ag inactive and CHO parental Ca inactive.
CC(C)Cn1c(N)c(C(=O)COC(=O)c2ccc(O)cc2)c(=O)n(C)c1=O was read as OXTR potentiate inactive, OX1R antag-1 inactive, OX1R antag-2 inactive, V1aR counter inactive, OXTR ag inactive and CHO parental Ca inactive.
For CCOC(=O)Cn1nnc(-c2ccccc2)n1 the results were OXTR potentiate inactive, OX1R antag-1 inactive, OX1R antag-2 inactive, V1aR counter inactive, OXTR ag inactive and CHO parental Ca inactive.
`CCc1cccc2cc3c(N)c(C(=O)Nc4ccc(S(=O)(=O)N5CCCC5)cc4)sc3nc12` gave OXTR potentiate inactive, OX1R antag-1 inactive, OX1R antag-2 inactive, V1aR counter inactive, OXTR ag inactive, CHO parental Ca inactive, OX1R Ca confirm inactive and CHO Ca triplic inactive.
`Cn1c(O)c(/C=C2\C=NN=C2c2ccccc2)sc1=S` gave OXTR potentiate inactive, OX1R antag-1 41, OX1R antag-2 39, V1aR counter inactive, OXTR ag inactive, CHO parental Ca inactive, OX1R Ca confirm inactive, CHO Ca triplic inactive, OX1R HTRF confirm inactive and CHO-K1 HTRF inactive.
For Cc1cccc(/C=N/NC(=O)c2cc3c(s2)-c2ccccc2CC3)c1 the results were OXTR potentiate inactive, OX1R antag-1 81, OX1R antag-2 87, V1aR counter inactive, OXTR ag inactive, CHO parental Ca inactive, OX1R Ca confirm 92, CHO Ca triplic inactive, OX1R HTRF confirm 85 and CHO-K1 HTRF inactive.

Source: PubChem BioAssay
